Here are results for 18 compounds from ChEMBL document CHEMBL1148028, “Design and synthesis of urea and thiourea derivatives and their inhibitory activities on lipopolysaccharide-induced NO production” (Bioorg Med Chem Lett, 2007).

Active and inactive are the calls of the source. The rule behind the calls is not given here.

One assay has as its system RAW. Kind of assay: Inhibition of LPS-induced NO production in RAW 264.7 cells at 0.1 uM after 20 hrs. The class given is functional. Conditions: Mus musculus.
The compound `N=C(N)NN` [PIMAGEDINE] displayed an inhibition at 0.1 µM of 85%.

In the next assay the test system is RAW. Kind of assay: Inhibition of LPS-induced NO production in RAW 264.7 cells at 5 uM after 20 hrs. The class given is functional, cell-based. To be noted: Mus musculus. In outline: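 Cells plated in 10% FBS–DMEM for 24 h, then given 1% FBS medium with LPS (1 µg/mL) plus compound for 20 h. Accumulated nitrite assayed by Griess reaction (10 min, room temp), absorbance 570 nm, quantified by sodium nitrite calibration. Percent inhibition relative to LPS-only control, n = 3.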
As to `O=C(O)CNC(=S)Nc1ccc(OCCn2c3ccccc3c3ccccc32)cc1`, the IC50 is 153 nM and 5 µM produced 87% inhibition.
`CCN(C(N)=O)c1ccc(OCCn2c3ccccc3c3ccccc32)cc1` had an inhibition at 5 µM of 25%.
Same read-out and setting: with `NC(=O)Nc1ccc(OCCn2c3ccccc3c3ccccc32)cc1` the figure was 24%.
Same read-out and setting: with `CN(C(N)=O)c1ccc(OCCn2c3ccccc3c3ccccc32)cc1` the figure was 8%.
`NC(=S)Nc1ccc(OCCn2c3ccccc3c3ccccc32)cc1` yielded an IC50 of 5310 nM and an inhibition at 5 µM of 55%.
Regarding `CCN(C(N)=S)c1ccc(OCCn2c3ccccc3c3ccccc32)cc1`, 5 µM produced 33% inhibition.
Still for that read-out and setting: with `O=C(O)CNC(=O)Nc1ccc(OCCn2c3ccccc3c3ccccc32)cc1` the figure was 43%; with `NC(=S)N(CC1CC1)c1ccc(OCCn2c3ccccc3c3ccccc32)cc1`, 34%; with `CC(C)NC(=O)Nc1ccc(OCCn2c3ccccc3c3ccccc32)cc1`, 15%.
As for `CCCNC(=O)Nc1ccc(OCCn2c3ccccc3c3ccccc32)cc1`, 5 µM produced 14% inhibition.
Still for that read-out and setting: under `CCNC(=O)Nc1ccc(OCCn2c3ccccc3c3ccccc32)cc1` stands 30%.
Compound `O=C(Nc1ccccc1)Nc1ccc(OCCn2c3ccccc3c3ccccc32)cc1` had an inhibition at 5 µM of 28%.
On the same count and under the same terms, under `CCOC(=O)CNC(=S)Nc1ccc(OCCn2c3ccccc3c3ccccc32)cc1` stands 41%.
Turning to `CNC(=S)Nc1ccc(OCCn2c3ccccc3c3ccccc32)cc1`, 730 nM corresponded to half-maximal inhibition (IC50) and the inhibition at 5 µM was 80%.
Regarding `CCNC(=S)Nc1ccc(OCCn2c3ccccc3c3ccccc32)cc1`, the IC50 turned out to be 901 nM and 5 µM produced 90% inhibition.
Compound `CCOC(=O)CNC(=O)Nc1ccc(OCCn2c3ccccc3c3ccccc32)cc1` had an inhibition at 5 µM of 38%.
Compound `NC(=O)N(CC1CC1)c1ccc(OCCn2c3ccccc3c3ccccc32)cc1` registered an IC50 of 3120 nM and an inhibition at 5 µM of 61%.

The subject of another assay is RAW. In words: Inhibition of iNOS protein expression in LPS-stimulated mouse RAW 264.7 cells at 10 uM after 20 hrs by Western blot analysis. The assay is classed as functional, cell-based.
Settings: not given
The essentials: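 Cells (1.5 × 10⁶ per 60-mm dish) given LPS (1 µg/mL) with or without compound for 20 h, then lysed. 20 µg lysate protein run on 8% SDS-PAGE, blotted to PVDF, probed for mouse iNOS and actin, ECL detection. iNOS band density normalized to actin; means ± SD of three densitometric analyses.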
Regarding `CNC(=S)Nc1ccc(OCCn2c3ccccc3c3ccccc32)cc1`, the result was Active.

Another assay deals with RAW. In words: Inhibition of iNOS mRna expression in LPS-stimulated mouse RAW 264.7 cells at 10 uM after 6 hrs by RT-PCR analysis. The class given is functional, cell-based.
Settings: not given
The essentials:
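Cells (1.8 × 10⁶ per 60-mm dish) stimulated with LPS (1 µg/mL) with or without compound for 6 h, washed twice with PBS. Total RNA extracted with Trizol; iNOS and β-actin mRNA assessed by RT-PCR.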
On to `CNC(=S)Nc1ccc(OCCn2c3ccccc3c3ccccc32)cc1`, for which the result was Active.
